Measured values taken from ChEMBL document CHEMBL4814044, “Design and synthesis, biological evaluation of bis-(1,2,3- and 1,2,4)-triazole derivatives as potential antimicrobial and antifungal agents” (2021).
Blank lines part the entries; values can stand above or below the compound they belong to. Calls of active or inactive are those of the source. No cut-off for these calls is given here.

Legend:
Assay type in all cases: functional
Staphylococcus aureus = assay: Antibacterial activity against Staphylococcus aureus MTCC 96 assessed as bacterial growth inhibition by microdilution method
Summary of the method: (§1)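 Broth microdilution against Gram-positive and Gram-negative strains. The endpoint is the minimal inhibitory concentration, in µg/ml.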

Bacillus subtilis = assay: Antibacterial activity against Bacillus subtilis MTCC 441 assessed as bacterial growth inhibition by microdilution method; summary of the method: as §1
Pseudomonas aeruginosa = assay: Antibacterial activity against Pseudomonas aeruginosa MTCC 424 assessed as bacterial growth inhibition by microdilution method; summary of the method: as §1
Escherichia coli = assay: Antibacterial activity against Escherichia coli MTCC 443 assessed as bacterial growth inhibition by microdilution method; summary of the method: as §1
Aspergillus niger [1] = assay: Antifungal activity against Aspergillus niger MTCC 404 assessed as zone of inhibition at 15.9 uM incubated for 2 days by cross streak plate method; conditions: MTCC 404, 48 h, time 2 day, read-out: IZ
Summary of the method: (§2)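 Fungal strain (A. niger MTCC 404 or S. cerevisiae MTCC 1344) was incubated with the compound for 2 days at 37 °C. Growth inhibition was then assessed by the cross streak plate method.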

Aspergillus niger [2] = assay: Antifungal activity against Aspergillus niger MTCC 404 assessed as zone of inhibition at 23.9 uM incubated for 2 days by cross streak plate method; conditions: MTCC 404, 48 h, time 2 day, read-out: IZ; summary of the method: as §2
Aspergillus niger [3] = assay: Antifungal activity against Aspergillus niger MTCC 404 assessed as zone of inhibition at 31.8 uM incubated for 2 days by cross streak plate method; conditions: MTCC 404, 48 h, time 2 day, read-out: IZ; summary of the method: as §2
Saccharomyces cerevisiae [4] = assay: Antifungal activity against Saccharomyces cerevisiae MTCC 1344 assessed as zone of inhibition at 15.9 uM incubated for 2 days by cross streak plate method; conditions: MTCC 1344, 48 h, time 2 day, read-out: IZ; summary of the method: as §2
Saccharomyces cerevisiae [5] = assay: Antifungal activity against Saccharomyces cerevisiae MTCC 1344 assessed as zone of inhibition at 23.9 uM incubated for 2 days by cross streak plate method; conditions: MTCC 1344, 48 h, time 2 day, read-out: IZ; summary of the method: as §2
Saccharomyces cerevisiae [6] = assay: Antifungal activity against Saccharomyces cerevisiae MTCC 1344 assessed as zone of inhibition at 31.8 uM incubated for 2 days by cross streak plate method; conditions: MTCC 1344, 48 h, time 2 day, read-out: IZ; summary of the method: as §2
[7] = Antioxidant activity assessed as DPPH radical scavenging activity
Aspergillus niger [8] = assay: Antifungal activity against Aspergillus niger MTCC 404 assessed as zone of inhibition at 15.6 uM incubated for 2 days by cross streak plate method; conditions: MTCC 404, 48 h, time 2 day, read-out: IZ; summary of the method: as §2
Aspergillus niger [9] = assay: Antifungal activity against Aspergillus niger MTCC 404 assessed as zone of inhibition at 23.4 uM incubated for 2 days by cross streak plate method; conditions: MTCC 404, 48 h, time 2 day, read-out: IZ; summary of the method: as §2
Aspergillus niger [10] = assay: Antifungal activity against Aspergillus niger MTCC 404 assessed as zone of inhibition at 31.2 uM incubated for 2 days by cross streak plate method; conditions: MTCC 404, 48 h, time 2 day, read-out: IZ; summary of the method: as §2
Saccharomyces cerevisiae [11] = assay: Antifungal activity against Saccharomyces cerevisiae MTCC 1344 assessed as zone of inhibition at 15.6 uM incubated for 2 days by cross streak plate method; conditions: MTCC 1344, 48 h, time 2 day, read-out: IZ; summary of the method: as §2
Saccharomyces cerevisiae [12] = assay: Antifungal activity against Saccharomyces cerevisiae MTCC 1344 assessed as zone of inhibition at 23.4 uM incubated for 2 days by cross streak plate method; conditions: MTCC 1344, 48 h, time 2 day, read-out: IZ; summary of the method: as §2
Saccharomyces cerevisiae [13] = assay: Antifungal activity against Saccharomyces cerevisiae MTCC 1344 assessed as zone of inhibition at 31.2 uM incubated for 2 days by cross streak plate method; conditions: MTCC 1344, 48 h, time 2 day, read-out: IZ; summary of the method: as §2
Aspergillus niger [14] = assay: Antifungal activity against Aspergillus niger MTCC 404 assessed as zone of inhibition at 18.3 uM incubated for 2 days by cross streak plate method; conditions: MTCC 404, 48 h, time 2 day, read-out: IZ; summary of the method: as §2
Aspergillus niger [15] = assay: Antifungal activity against Aspergillus niger MTCC 404 assessed as zone of inhibition at 27.5 uM incubated for 2 days by cross streak plate method; conditions: MTCC 404, 48 h, time 2 day, read-out: IZ; summary of the method: as §2
Aspergillus niger [16] = assay: Antifungal activity against Aspergillus niger MTCC 404 assessed as zone of inhibition at 36.6 uM incubated for 2 days by cross streak plate method; conditions: MTCC 404, 48 h, time 2 day, read-out: IZ; summary of the method: as §2
Saccharomyces cerevisiae [17] = assay: Antifungal activity against Saccharomyces cerevisiae MTCC 1344 assessed as zone of inhibition at 18.3 uM incubated for 2 days by cross streak plate method; conditions: MTCC 1344, 48 h, time 2 day, read-out: IZ; summary of the method: as §2
Saccharomyces cerevisiae [18] = assay: Antifungal activity against Saccharomyces cerevisiae MTCC 1344 assessed as zone of inhibition at 27.5 uM incubated for 2 days by cross streak plate method; conditions: MTCC 1344, 48 h, time 2 day, read-out: IZ; summary of the method: as §2
Saccharomyces cerevisiae [19] = assay: Antifungal activity against Saccharomyces cerevisiae MTCC 1344 assessed as zone of inhibition at 36.6 uM incubated for 2 days by cross streak plate method; conditions: MTCC 1344, 48 h, time 2 day, read-out: IZ
Summary of the method: (§3)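 S. cerevisiae MTCC 1344 cultures were incubated for 2 days at 37 °C and then tested by the cross streak plate method.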

Aspergillus niger [20] = assay: Antifungal activity against Aspergillus niger MTCC 404 assessed as zone of inhibition at 17.2 uM incubated for 2 days by cross streak plate method; conditions: MTCC 404, 48 h, time 2 day, read-out: IZ; summary of the method: as §2
Aspergillus niger [21] = assay: Antifungal activity against Aspergillus niger MTCC 404 assessed as zone of inhibition at 25.9 uM incubated for 2 days by cross streak plate method; conditions: MTCC 404, 48 h, time 2 day, read-out: IZ; summary of the method: as §2
Aspergillus niger [22] = assay: Antifungal activity against Aspergillus niger MTCC 404 assessed as zone of inhibition at 34.5 uM incubated for 2 days by cross streak plate method; conditions: MTCC 404, 48 h, time 2 day, read-out: IZ; summary of the method: as §2
Saccharomyces cerevisiae [23] = assay: Antifungal activity against Saccharomyces cerevisiae MTCC 1344 assessed as zone of inhibition at 17.2 uM incubated for 2 days by cross streak plate method; conditions: MTCC 1344, 48 h, time 2 day, read-out: IZ; summary of the method: as §2
Saccharomyces cerevisiae [24] = assay: Antifungal activity against Saccharomyces cerevisiae MTCC 1344 assessed as zone of inhibition at 25.9 uM incubated for 2 days by cross streak plate method; conditions: MTCC 1344, 48 h, time 2 day, read-out: IZ; summary of the method: as §2
Saccharomyces cerevisiae [25] = assay: Antifungal activity against Saccharomyces cerevisiae MTCC 1344 assessed as zone of inhibition at 34.5 uM incubated for 2 days by cross streak plate method; conditions: MTCC 1344, 48 h, time 2 day, read-out: IZ; summary of the method: as §3

Compound: O=C(CSc1nnc(-c2ccccc2OCc2cn(-c3ccccc3)nn2)n1-c1ccccc1)c1ccccc1
MIC (Staphylococcus aureus): 9.8 µg/mL
MIC (Bacillus subtilis): 4.9 µg/mL
MIC (Pseudomonas aeruginosa): 9.1 µg/mL
MIC (Escherichia coli): 9.8 µg/mL
zone of inhibition at 18.3 µM (Aspergillus niger [14]): 2.1 mm
zone of inhibition at 27.5 µM (Aspergillus niger [15]): 3 mm
zone of inhibition at 36.6 µM (Aspergillus niger [16]): 3 mm
zone of inhibition at 18.3 µM (Saccharomyces cerevisiae [17]): 1.5 mm
zone of inhibition at 27.5 µM (Saccharomyces cerevisiae [18]): 2 mm
zone of inhibition at 36.6 µM (Saccharomyces cerevisiae [19]): 3 mm
Activity [7]: inactive

Compound: O=C(Sc1nnc(-c2ccccc2OCc2cn(-c3ccccc3)nn2)n1Cc1ccccc1)c1ccccc1
MIC (Staphylococcus aureus): 8.9 µg/mL
MIC (Bacillus subtilis): 4 µg/mL
MIC (Pseudomonas aeruginosa): 8.7 µg/mL
MIC (Escherichia coli): 10 µg/mL
zone of inhibition at 18.3 µM (Aspergillus niger [14]): 5.5 mm
zone of inhibition at 27.5 µM (Aspergillus niger [15]): 6.8 mm
zone of inhibition at 36.6 µM (Aspergillus niger [16]): 7 mm
zone of inhibition at 18.3 µM (Saccharomyces cerevisiae [17]): 6 mm
zone of inhibition at 27.5 µM (Saccharomyces cerevisiae [18]): 6.8 mm
zone of inhibition at 36.6 µM (Saccharomyces cerevisiae [19]): 6.7 mm
Activity [7]: inactive

Compound: O=C(CSc1nnc(-c2ccccc2OCc2cn(-c3ccccc3)nn2)n1-c1ccccc1)c1ccc(Cl)cc1
MIC (Staphylococcus aureus): 8.4 µg/mL
MIC (Bacillus subtilis): 4 µg/mL
MIC (Pseudomonas aeruginosa): 7.9 µg/mL
MIC (Escherichia coli): > 45.4 µg/mL
zone of inhibition at 17.2 µM (Aspergillus niger [20]): 2.1 mm
zone of inhibition at 25.9 µM (Aspergillus niger [21]): 3 mm
zone of inhibition at 34.5 µM (Aspergillus niger [22]): 3 mm
zone of inhibition at 17.2 µM (Saccharomyces cerevisiae [23]): 2 mm
zone of inhibition at 25.9 µM (Saccharomyces cerevisiae [24]): 3 mm
zone of inhibition at 34.5 µM (Saccharomyces cerevisiae [25]): 3 mm
Activity [7]: inactive

The next compounds have a lower MIC (Staphylococcus aureus) than those just listed; values first:

MIC (Staphylococcus aureus): 8 µg/mL
MIC (Bacillus subtilis): 4.1 µg/mL
MIC (Pseudomonas aeruginosa): 7.5 µg/mL
MIC (Escherichia coli): > 40.8 µg/mL
Compound: O=C(CSc1nnc(-c2ccccc2OCc2cn(-c3ccccc3)nn2)n1Cc1ccccc1)c1cccc(Cl)c1
zone of inhibition at 15.9 µM (Aspergillus niger [1]): 2 mm
zone of inhibition at 23.9 µM (Aspergillus niger [2]): 2 mm
zone of inhibition at 31.8 µM (Aspergillus niger [3]): 3 mm
zone of inhibition at 15.9 µM (Saccharomyces cerevisiae [4]): 1.5 mm
zone of inhibition at 23.9 µM (Saccharomyces cerevisiae [5]): 2 mm
zone of inhibition at 31.8 µM (Saccharomyces cerevisiae [6]): 3 mm
Activity [7]: inactive

MIC (Staphylococcus aureus): 3.9 µg/mL
MIC (Bacillus subtilis): 4.2 µg/mL
MIC (Pseudomonas aeruginosa): 8.8 µg/mL
MIC (Escherichia coli): 4.5 µg/mL
Compound: O=C(CSc1nnc(-c2ccccc2OCc2cn(-c3ccccc3)nn2)n1Cc1ccccc1)c1ccc(Br)cc1
zone of inhibition at 15.6 µM (Aspergillus niger [8]): 5 mm
zone of inhibition at 23.4 µM (Aspergillus niger [9]): 7.4 mm
zone of inhibition at 31.2 µM (Aspergillus niger [10]): 7.6 mm
zone of inhibition at 15.6 µM (Saccharomyces cerevisiae [11]): 6 mm
zone of inhibition at 23.4 µM (Saccharomyces cerevisiae [12]): 6.5 mm
zone of inhibition at 31.2 µM (Saccharomyces cerevisiae [13]): 7 mm
Activity [7]: inactive

MIC (Staphylococcus aureus): 8 µg/mL
MIC (Bacillus subtilis): 4 µg/mL
MIC (Pseudomonas aeruginosa): 8.2 µg/mL
MIC (Escherichia coli): 8.5 µg/mL
Compound: O=C(CSc1nnc(-c2ccccc2OCc2cn(-c3ccc(Cl)cc3)nn2)n1Cc1ccccc1)c1ccc(Cl)cc1
zone of inhibition at 15.9 µM (Aspergillus niger [1]): 2 mm
zone of inhibition at 23.9 µM (Aspergillus niger [2]): 2 mm
zone of inhibition at 31.8 µM (Aspergillus niger [3]): 3 mm
zone of inhibition at 15.9 µM (Saccharomyces cerevisiae [4]): 2 mm
zone of inhibition at 23.9 µM (Saccharomyces cerevisiae [5]): 2 mm
zone of inhibition at 31.8 µM (Saccharomyces cerevisiae [6]): 3 mm
Activity [7]: inactive

MIC (Staphylococcus aureus): 4.1 µg/mL
MIC (Bacillus subtilis): 6.5 µg/mL
MIC (Pseudomonas aeruginosa): 7.3 µg/mL
MIC (Escherichia coli): 6.1 µg/mL
Compound: O=C(Sc1nnc(-c2ccccc2OCc2cn(-c3ccc(Cl)cc3)nn2)n1Cc1ccccc1)c1ccccc1
zone of inhibition at 17.2 µM (Aspergillus niger [20]): 5.3 mm
zone of inhibition at 25.9 µM (Aspergillus niger [21]): 6 mm
zone of inhibition at 34.5 µM (Aspergillus niger [22]): 7.6 mm
zone of inhibition at 17.2 µM (Saccharomyces cerevisiae [23]): 5 mm
zone of inhibition at 25.9 µM (Saccharomyces cerevisiae [24]): 7 mm
zone of inhibition at 34.5 µM (Saccharomyces cerevisiae [25]): 7.4 mm
Activity [7]: inactive
